# Measurements from different studies.
# Compare with care: the assays were run in different laboratories.
# BTK: Tyrosine-protein kinase BTK (BTK, Homo sapiens, UniProt Q06187)
Structure (SMILES),target,assay,setting,measurement,value
COc1ccc2[nH]c3c4[nH]c5ccc(OC)cc5c4c4c(c3c2c1)C(=O)NC4=O,BTK,"binding, competition with immobilised ligand",1 µM,remaining binding,74%
COc1ccc2oc(-c3ccc4nc(N)oc4c3)c/c(=N\c3ccccc3NC(=O)CCN)c2c1,"Tyrosine-protein kinase BTK (BTK, Homo sapiens, UniProt Q06187, R28H)",cell-free assay,1 µM,remaining signal,99%
CN1CCN(C(=O)c2ccc(NC(=O)Nc3ccc(N(C)c4ccnc(Nc5ccc(CS(C)(=O)=O)cc5)n4)cc3)cc2)CC1,BTK,"binding, competition with immobilised ligand",1 µM,remaining binding,50%
Cc1nc(Nc2ncc(C(=O)Nc3c(C)cccc3Cl)s2)cc(N2CC[C@H](N)C2)n1,BTK,"enzyme activity, inhibitor, mobility shift",1 nM,inhibition,65%
C=CC(=O)Nc1cccc(Oc2nc(Nc3ccc(N4CCN(C)CC4)cc3)nc3ccoc23)c1,"Tyrosine-protein kinase BTK, non-phosphorylated (BTK, Homo sapiens, UniProt Q06187)","cell-free assay, TR-FRET",,kinact/KI,219000 M⁻¹ s⁻¹
CO[C@@H]1[C@H](N(C)C(=O)c2ccccc2)C[C@H]2O[C@]1(C)n1c3ccccc3c3c4c(c5c6ccccc6n2c5c31)C(=O)NC4,BTK,"enzyme activity, inhibitor",1 µM,inhibition,0%
CCCCC(=O)Nc1ccc(-c2ccc3ncn(CCC)c(=O)c3c2)cn1,BTK,"binding, competition with immobilised ligand",0.5 µM,remaining binding,89%
C1=C/COCc2cc(ccc2OCCN2CCCC2)Nc2nccc(n2)-c2cccc(c2)COC/1,BTK,cell-free assay,0.1 µM,remaining signal,100%
C#Cc1cnc(Nc2ccnc(CO)c2)nc1Nc1ccccc1S(C)(=O)=NC#N (stereo not shown),BTK,cell-free assay,1 µM,remaining signal,41%
[2H]c1cc(C)c(NC(=O)c2cnc(Nc3cc(N4CC[C@@H](O)C4)nc(C)n3)s2)c(Cl)c1,BTK,"enzyme activity, inhibitor, mobility shift",1 nM,inhibition,73%
CC#CC(=O)N1CCC[C@H]1c1nc(-c2ccc(C(=O)Nc3ccccn3)cc2)c2c(N)nccn12,BTK,"enzyme activity, inhibitor",1 µM,inhibition,100%
Cc1nc(Nc2ncc(C(=O)Nc3c(C)cccc3Cl)s2)cc(N2CCC(O)CC2)n1,BTK,"enzyme activity, inhibitor, mobility shift",1 nM,inhibition,77%
N#Cc1ccc(NC(=O)Nc2ccccc2)cc1,BTK,"cell-free assay, competition with immobilised ligand",25 µM,remaining binding,89%
